The target in data set [1] is T1, Sphingomyelin phosphodiesterase (Homo sapiens, UniProt P17405).
T1 sequence (P17405 whole entry): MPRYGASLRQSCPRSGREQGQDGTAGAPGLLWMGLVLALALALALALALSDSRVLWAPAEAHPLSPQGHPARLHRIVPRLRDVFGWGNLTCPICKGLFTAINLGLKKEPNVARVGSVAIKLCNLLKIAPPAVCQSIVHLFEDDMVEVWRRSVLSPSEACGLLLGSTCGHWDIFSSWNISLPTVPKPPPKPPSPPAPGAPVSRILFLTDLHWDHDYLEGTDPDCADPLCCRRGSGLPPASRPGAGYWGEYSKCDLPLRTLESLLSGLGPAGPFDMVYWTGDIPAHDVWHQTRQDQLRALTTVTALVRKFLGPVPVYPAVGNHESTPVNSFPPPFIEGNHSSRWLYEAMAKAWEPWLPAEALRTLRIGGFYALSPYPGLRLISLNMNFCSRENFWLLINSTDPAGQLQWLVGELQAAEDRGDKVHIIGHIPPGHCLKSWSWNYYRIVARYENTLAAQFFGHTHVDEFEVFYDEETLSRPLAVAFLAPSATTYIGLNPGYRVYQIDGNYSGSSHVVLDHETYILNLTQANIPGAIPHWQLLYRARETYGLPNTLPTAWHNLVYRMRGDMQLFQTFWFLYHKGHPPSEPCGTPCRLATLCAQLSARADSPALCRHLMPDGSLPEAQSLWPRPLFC
The data set can be described thus: Inhibition of human Huh7 cell derived acid sphingomyelinase using NBD-sphingomyelin as substrate after 30 mins by fluorescence based assay. The gist of the method:
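Cultured cells were lysed in 25 mM Tris-HCl pH 7.4, 5 mM EDTA, sonicated and cleared at 300 g. 400 μg protein incubated with NBD-sphingomyelin in 100 mM sodium acetate pH 4.7, 1% Triton X-100, 40 mM CaCl2, 100 μM ZnCl2. Inhibitors added in DMSO, 37 °C, 30 min. Stopped with chloroform/methanol 2:1; NBD-ceramide fluorescence after TLC.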

Data set [2] deals with T2, Sphingomyelin phosphodiesterase 2 (Homo sapiens) (UniProt O60906).
T2 sequence (whole entry): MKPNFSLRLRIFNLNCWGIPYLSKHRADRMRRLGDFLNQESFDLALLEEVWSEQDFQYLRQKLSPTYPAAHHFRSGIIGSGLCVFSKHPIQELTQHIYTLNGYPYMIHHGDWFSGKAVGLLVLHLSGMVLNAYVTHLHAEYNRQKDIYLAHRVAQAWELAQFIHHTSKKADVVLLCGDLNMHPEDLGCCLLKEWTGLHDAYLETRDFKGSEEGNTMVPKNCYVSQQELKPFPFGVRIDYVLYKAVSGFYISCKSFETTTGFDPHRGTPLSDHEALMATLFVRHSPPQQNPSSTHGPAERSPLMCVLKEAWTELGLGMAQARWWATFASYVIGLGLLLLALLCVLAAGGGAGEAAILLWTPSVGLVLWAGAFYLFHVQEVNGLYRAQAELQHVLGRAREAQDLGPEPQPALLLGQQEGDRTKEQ
The data set can be described thus: Inhibition of neutral sphingomyelinase (unknown origin) at 100 uM using NBD-sphingomyelin as substrate after 30 mins by fluorescence based assay. The gist of the method:
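Neutral sphingomyelinase assay run as the ASM cell-extract assay (NBD-sphingomyelin, 37 °C, 30 min, chloroform/methanol extraction, TLC, NBD-ceramide fluorescence). Buffer was 200 mM Tris-HCl pH 7.4 with 10 mM MgCl2 and 10 mM dithiothreitol. Tested at 100 μM.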

The nature of data set [3]: Drug uptake in human CMEC/D3 cells at 40 uM after 0.5 to 4 hrs by HPLC analysis. The class given is ADME, cell-based. To be noted: hcmec/d3, 40 µM. The gist of the method: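 hCMEC/D3 cells seeded at 2×10^5/well and grown to 80%. Compound added at a final 40 μM; serum-free medium as control. At time points, cells washed with ice-cold PBS, lysed on ice 30 min, spun 12000 rpm, 4 °C, 15 min. Lysate protein by BCA and compound content measured; uptake rate = lysate concentration/dose concentration. n=3.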

A short description of data set [4]: Ratio of drug uptake in Sprague-Dawley rat brain to plasma at 48 mg/kg, ip after 2 hrs by LC-MS/MS analysis. To be noted: read-out: BPR. The class given is ADME, organism-based. The gist of the method: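 Nine female SD rats, three per time point, single ip dose of 48 mg/Kg. At 0.5, 2 and 4 h rats were anesthetized with CO2. Heart blood was taken into EDTA-K2 and centrifuged 1500 g, 10 min, for plasma. Brain was weighed and homogenized 1:5 in 20% methanol-water. LC-MS/MS on a C18 column. Mean of 3.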

The source made the active and inactive calls. No cut-off for these calls is given here.

The term IC50 denotes the midpoint of a concentration-inhibition curve. Low readings indicate greater potency, high ones weaker potency. As to `O=C(NO)c1cc(OCc2ccc(-c3ccc(Cl)cc3)cc2)no1`, in data set [1], the IC50 amounted to 320 nM. Also, the inhibition entry in data set [2] is “inactive”. For the same compound, in data set [3], the Drug uptake entry is recorded as “Active”. Moreover, the Kp at 2 h in data set [4] is 6.49.

Source of the values: ChEMBL document CHEMBL4376888, “Discovery of Potent, Selective, and Direct Acid Sphingomyelinase Inhibitors with Antidepressant Activity” (J Med Chem, 2020).
